{"source": "BindingDB's records for doi:10.1021/np800692t", "about": "(Chinese Academy of Sciences, 2010)", "target": "Signal transducer and activator of transcription 3 (Homo sapiens, UniProt P40763)", "sequence (P40763 whole entry)": "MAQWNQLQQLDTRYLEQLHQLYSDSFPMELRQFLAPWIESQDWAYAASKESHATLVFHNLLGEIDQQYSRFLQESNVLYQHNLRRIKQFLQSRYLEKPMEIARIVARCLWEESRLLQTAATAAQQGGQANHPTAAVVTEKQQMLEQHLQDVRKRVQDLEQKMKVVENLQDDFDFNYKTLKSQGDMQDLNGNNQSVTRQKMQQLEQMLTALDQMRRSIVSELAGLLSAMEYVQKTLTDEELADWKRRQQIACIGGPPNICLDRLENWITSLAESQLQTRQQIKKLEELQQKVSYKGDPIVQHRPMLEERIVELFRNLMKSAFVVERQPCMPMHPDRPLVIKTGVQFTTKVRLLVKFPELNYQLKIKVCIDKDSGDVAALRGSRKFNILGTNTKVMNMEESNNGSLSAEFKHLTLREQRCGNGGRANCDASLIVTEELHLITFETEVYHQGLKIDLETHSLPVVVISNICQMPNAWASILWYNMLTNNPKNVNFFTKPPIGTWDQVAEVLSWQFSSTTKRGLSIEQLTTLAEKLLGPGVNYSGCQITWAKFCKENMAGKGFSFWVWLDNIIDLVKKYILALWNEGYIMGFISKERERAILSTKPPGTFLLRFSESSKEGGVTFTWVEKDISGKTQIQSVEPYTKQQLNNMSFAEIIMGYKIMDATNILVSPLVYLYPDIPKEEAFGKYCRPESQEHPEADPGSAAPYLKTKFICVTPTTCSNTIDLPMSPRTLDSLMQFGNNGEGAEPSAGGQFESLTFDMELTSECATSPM", "assay": "Inhibition of STAT3 by Western blotting", "method_in_brief": "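Phosphotyrosine Stat3 levels in treated cells, tested up to 10 µM. Cells washed in ice-cold PBS, lysed in SDS sample buffer, equal protein run on SDS-PAGE and transferred to PVDF. Blots blocked in 5% nonfat milk/TBST, then phospho-Stat3 and β-tubulin antibodies at 4 °C overnight, secondary 2 h room temperature, ECL detection. IC50 derived.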", "data": [{"molecule": "CC(=O)OC(C)(C)/C=C/C(=O)[C@](C)(O)[C@H]1[C@H](O)C[C@@]2(C)[C@@H]3CC=C4[C@H](C[C@H](O)C(=O)C4(C)C)[C@]3(C)C(=O)C[C@]12C", "note": "[CUCURBITACIN B]", "values": [{"measurement": "IC50", "result": 3, "unit": "µM"}]}]}
